Most compounds without a hit are left out; they make up all but 29% or so of the library.
CYP2C19 activ: activators of human cytochrome P450 2C19. activation factor at 5 µM. 96,000 tested, under 10 active. AID 1025. recombinant CYP2C19, luciferin-H EGE luminescence; hits give high values; 0 = fully inhibited enzyme, 1 = untreated enzyme. P33261;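 active = activation factor of at least 2 at 5 µM in the primary screen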;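 also: 0 = wells with 2.5 mM tranylcypromine and 1 = vehicle-only wells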
Target sequence (P33261 whole entry, looked up): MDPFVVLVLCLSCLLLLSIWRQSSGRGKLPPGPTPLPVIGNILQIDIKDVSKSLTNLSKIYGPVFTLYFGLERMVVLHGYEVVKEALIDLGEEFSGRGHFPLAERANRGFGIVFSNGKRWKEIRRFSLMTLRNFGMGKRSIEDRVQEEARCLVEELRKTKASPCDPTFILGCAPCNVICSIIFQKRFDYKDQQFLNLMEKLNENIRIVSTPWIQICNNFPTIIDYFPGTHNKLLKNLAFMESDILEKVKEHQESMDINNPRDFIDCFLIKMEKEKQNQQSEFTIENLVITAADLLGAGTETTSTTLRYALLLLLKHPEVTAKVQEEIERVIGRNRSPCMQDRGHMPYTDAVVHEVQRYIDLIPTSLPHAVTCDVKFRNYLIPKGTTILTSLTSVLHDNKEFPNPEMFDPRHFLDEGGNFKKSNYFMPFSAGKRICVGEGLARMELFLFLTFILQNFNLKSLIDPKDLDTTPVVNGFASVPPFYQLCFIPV
CYP2C9 inh: human CYP2C9 inhibition; AID 777; 96,000 tested, 20% active; P11712; inhibition, % at 5 µM; CYP2C9 Supersomes, luciferin-H conversion, luminescence;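 active = blocking of liver enzyme CYP2C9 beyond about 50% at 5 µM, limit read from the data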
CYP2C9 act: activators of human CYP2C9. P11712. activation factor at 5 µM. 96,000 tested, 1.4% active. recombinant CYP2C9, luciferin-H conversion, luminescence; hits give high values; factor 1 = untreated enzyme, 0 = blocked;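 active = activation factor of 2 or more for CYP2C9 at a 5 µM dose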;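 also: 0 = sulfaphenazole-blocked wells and 1 = vehicle-only wells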
CYP2C19 inh: blocks human cytochrome P450 2C19; P33261; CYP2C19 Supersomes, luciferin-H EGE luminescence, 30 min; inhibition, % at 5 µM; 96,000 tested, 21% active;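 active = CYP2C19 inhibition above a set limit at 5 µM in the primary screen, cut at about 50% in these data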;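 also: plate controls were negative control wells for no effect and 2.5 mM tranylcypromine positive control for full effect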
tolC growth inh: blocks growth of E. coli BW25113 tolC mutant. OD615. growth inhibition, % at 10 µM (by protocol). 65,000 tested, 2.2% active;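 active = growth inhibition at or above a cutoff equal to the mean over every tested compound plus 3 SD, cut at about 60% in these data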;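 also: growth measured after 20 h incubation at 37 °C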
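test system = E. coli BW25113 ΔtolC::kan bacteria | medium = LB with kanamycin 50 µg/mL | signal = OD at 615 nm | schedule = 37 °C, 20 h exposure | evaluation = % inhibition of E. coli growth | compound dosing = one dose of 10 µM final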
E coli WT exp: blocks growth of wild type E. coli BW25113; OD600 absorbance; growth inhibition, % at 100 µM; 98,000 tested, 0.15% active;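 active = growth inhibition above about 50% at one test dose, limit read from the data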;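 also: growth measured after 20 h incubation at 37 °C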
* hit, by the source's call; x = not tested or not shown.

SMILES	CYP2C19 activ	CYP2C9 inh	CYP2C9 act	CYP2C19 inh	tolC growth inh	E coli WT exp
CCOC(=O)CC(=O)CSc1nc2c(C)c(C)ccc2cc1C	0.4	54.3*	0.5	61.0*	x	-2.0
COCCn1c(-c2ccc(OC)cc2)nc2oc3cc(OC)ccc3c(=O)c2c1=O	1.1	-3.4	1	-5.4	x	-11.0
COC(=O)c1cccc(S(=O)(=O)N(Cc2ccco2)Cc2cc3ccc(OC)cc3[nH]c2=O)c1	0.8	51.5*	0.5	19.4	-10.8	-6.0
COc1ccc(CCNC(=O)CN(C2CCCCC2)S(C)(=O)=O)cc1OC	0.9	-1.9	1	11.4	-7.2	-5.0
N#Cc1c(NC(=O)Cn2cnc3ccccc3c2=O)oc(-c2ccccc2)c1-c1ccccc1	0.7	83.4*	0.2	33.6	28.9	-5.0
Cc1ccc(C)c(Cn2c(=O)n(CCC(=O)NCc3ccco3)c(=O)c3sccc32)c1	1.1	9.4	0.9	-5.0	-4.3	-2.0
COc1ccc(-c2cnc(OC(C)(C)C)nc2OC(C)(C)C)cc1OC	0.9	25.6	0.7	8.3	x	-5.0
O=C(CN(Cc1ccccc1F)C(=O)Cn1nnc(-c2cccs2)n1)NC1CCCCC1	1	30.9	0.7	3.9	x	-7.0
CCNC(=O)CN(c1ccc(Cl)cc1)S(=O)(=O)c1ccccc1	0	63.3*	0.4	96.5*	x	4.0
CCOC(=O)C(NC(=O)CC)(N1CCc2ccccc2C1)C(F)(F)F (stereo unspecified)	0.8	55.8*	0.4	21.8	x	3.0
CCOC(=O)Cn1nc(CC)c2ccccc2c1=O	1	-15.0	1.1	-2.1	x	-7.0
COc1cccc(-c2noc(Cn3nc(C)c([N+](=O)[O-])c3C)n2)c1	0.4	31.1	0.7	55.5*	x	8.0
Cc1nn(C)c(Cl)c1NC(=O)OCc1ccc(F)cc1	0.7	14.1	0.9	33.8	x	4.0
Cc1ccc(NC(=O)CCn2c(=O)oc3ccccc32)cc1	0.8	9.1	0.9	25.0	-13.3	-3.0
O=c1[nH]c2cccnc2n1Cc1ccccc1	0.5	93.8*	0.1	50.9*	x	7.0
CC1CCC(NC(=O)c2ccc3nc[nH]c3c2)CC1 (stereo unspecified)	0.7	13.5	0.9	33.7	x	-3.0
CCOc1ccc(NC(=O)Cn2nnc(-c3ccccc3NC(=O)CC)n2)cc1	0	88.7*	0.1	100.4*	12.5	3.0
CCC(C)(C)n1nnnc1C(c1ccc(O)c(OC)c1)N1CCc2ccccc2C1 (stereo unspecified)	0.7	32.9	0.7	31.7	x	4.0
O=[N+]([O-])c1c(NCCCO)cc(Sc2nc3ccccc3s2)c2nonc12	0.8	7.9	0.9	24.2	x	5.0
Cc1sc2nc(SCc3nc(-c4cccs4)no3)n(-c3ccccc3)c(=O)c2c1C	0.8	65.9*	0.3	19.7	x	-16.0
NC(=O)CSc1nnc(Cc2csc(Nc3ccccc3)n2)n1Cc1ccccc1	0.3	48.9	0.5	65.6*	18.2	-1.0
CCc1ccc(C(C(=O)NCc2ccc(OC)cc2)N(CCOC)C(=O)Cc2cccs2)cc1 (stereo unspecified)	0.7	42.6	0.6	25.2	x	-9.0
O=S(=O)(Nc1ncnc2sc3c(c12)CCC3)c1ccc2ccccc2c1	0.8	78.6*	0.2	17.3	x	2.0
COc1ccc(CCNC(=O)c2c(C)noc2C)cc1	0.9	11.7	0.9	13.8	x	-4.0
O=C(CSc1nnc(-c2cccs2)n1CC1CCCO1)c1cc2ccccc2o1 (stereo unspecified)	0.8	32.3	0.7	19.2	11.2	3.0
SMILES	CYP2C19 activ	CYP2C9 inh	CYP2C9 act	CYP2C19 inh	tolC growth inh	E coli WT exp
CC(=O)NCc1cccc(CNC(C)=O)n1	1	-8.5	1.1	0.6	-6.5	-11.0
CCOCCCN1CN(S(=O)(=O)c2ccc(Cl)cc2)c2nc3ccccc3nc21	0.5	80.9*	0.2	54.5*	x	-3.0
CCn1cc(C(=O)OCC(=O)NCc2ccc3c(c2)OCO3)c(=O)c2ccc(C)nc21	0.8	26.7	0.7	21.5	-3.6	-5.0
COC1Cc2ccccc2N(C(=O)N2CCN(CCO)CC2)c2ccccc21 (stereo unspecified)	0.7	-5.0	1.1	31.6	-13.3	-2.0
CCn1ncc(C2=NOC(C(=O)Nc3ccc4c(c3)OCO4)C2)c1C (stereo unspecified)	0.4	28.3	0.7	55.7*	-0.5	-2.0
COc1ccc2nc(C)cc(SCC(=O)N/N=C/c3cccc4ccccc34)c2c1	1	54.4*	0.5	0.9	x	2.0
O=c1cc(O)c2c(=O)n3c4c(cccc4c2o1)CCC3	x	x	x	x	95.8*	x
CC(CCc1ccccc1)NC(=O)C1CCCN(c2nnc(-n3cccc3)s2)C1 (stereo unspecified)	x	x	x	x	2.5	-3.0
O=C(c1ccc(F)cc1)N1CCN(c2cc(=O)[nH]nc2-c2ccccc2)CC1	1.1	-14.6	1.1	-13.0	x	-3.0
COc1ccc(OCCCCOc2ccccc2Cl)cc1	1.1	-13.0	1.1	-12.9	x	3.0
C/C(=N/OC(=O)c1ccc(C)cc1)c1cccs1	0.8	34.8	0.7	23.0	x	-1.0
O=C(CCCn1c(SCC(=O)NCC2CCCO2)nc2ccccc2c1=O)NCc1ccccc1 (stereo unspecified)	0.7	55.9*	0.4	28.6	x	-7.0
CCSC1(SCC)N=C(N)C2(C#N)C(c3ccc(F)cc3)C12C#N (stereo unspecified)	0.4	57.8*	0.4	61.5*	x	3.0
Cc1ccc(N(CC(=O)NCc2ccco2)C(=O)CCC(=O)Nc2ccccn2)cc1C	0	30.0	0.7	96.4*	-10.0	-8.0
CCOC(=O)c1c(C)[nH]c(C(=O)CSc2nnc(C3CC3)n2N)c1C	0.3	65.8*	0.3	69.3*	x	7.0
Cc1cc(C)cc(C(=O)N2CC(=O)Nc3ccccc32)c1	0.5	35.9	0.6	53.2*	x	1.0
CCC(C)(C)NC(=O)C(OC(=O)c1cc2sccc2n1C)c1ccc(OC)cc1 (stereo unspecified)	1	8.2	0.9	1.9	-20.6	-3.0
COc1ccc(CCNC(=O)CSc2nc3cc(Cl)ccc3o2)cc1OC	0.8	65.9*	0.3	24.8	x	2.0
O=S(=O)(Cc1cnc(Cl)s1)c1ccccc1	0.5	7.4	0.9	47.4	x	6.0
COc1ccc(NC(=O)c2ccco2)cc1NC(=O)c1c(F)c(F)c(OC)c(F)c1F	1	2.9	1	-2.5	-15.5	-4.0
O=C(c1ccccc1)N1CCN(CC#CC2(O)CCCCC2)CC1	1.1	-16.8	1.2	-9.5	-21.4	0.0
Cc1ccc2nc(-c3ccc(NC(=O)C4CCCO4)cc3)[nH]c2c1 (stereo unspecified)	0.4	54.0*	0.5	61.9*	x	-10.0
CCn1ncc(C2=NOC(C(=O)Nc3ccc(C)cc3)C2)c1C (stereo unspecified)	0.7	-22.6	1.2	29.4	x	7.0
CCOC(=O)C1=C(C)N=c2s/c(=C\c3ccncc3)c(=O)n2C1c1ccc2c(c1)OCO2 (stereo unspecified)	0.2	84.8*	0.2	84.7*	20.7	-6.0
Cc1ccc(C2C=C(c3ccccc3OC(F)F)Nc3ncnn32)cc1 (stereo unspecified)	0.6	66.3*	0.3	35.8	54.4	-4.0
